Activity calls are given as the source filed them. The rule behind the calls is not given here.
Assays:
A549 [1] = experiment: Downregulation of ARL6IP mRNA expression in human A549 cells at 10 uM incubated for 48 hrs by qRT-PCR analysis; type: functional, cell-based
In short: (§1)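 Cells treated 48 h. Total RNA extracted with Trizol, reverse-transcribed, and SYBR RT-qPCR run: 95 °C 30 s, then 40 cycles of 95 °C 6 s and 60 °C 20 s. mRNA normalized to the DMSO-treated group. Mean SD of three independent experiments, t-test versus DMSO.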

[2] = molecular target: T1, Protein cereblon/Histone-lysine N-methyltransferase EZH2 (Homo sapiens) (UniProt Q15910+Q96SW2); experiment: PROTAC activity at CRBN E3 ligase/EZH2 in PRC2 complex in human SU-DHL-6 cells assessed as induction of EED degradation by measuring reduction in EED protein level at 1 uM incubated for 48 hrs by Western blot analysis; type: cell-based
In short: (§2)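 Cells cultured in DMEM or RPMI 1640 with 10% FBS and 1% penicillin-streptomycin, 37 °C, 5% CO2; exposed to 1 μM compound for 48 h. Lysates run on SDS-PAGE and transferred to nitrocellulose. Blocked 2 h in 5% skim milk, primary antibody overnight at 4 °C, then secondary antibody. Chemiluminescent detection of PRC2 subunits and H3K27me3.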

[3] = molecular target: T1, Protein cereblon/Histone-lysine N-methyltransferase EZH2 (Homo sapiens); experiment: PROTAC activity at CRBN E3 ligase/EZH2 in PRC2 complex in human SK-OV-3 cells assessed as induction of EED degradation by measuring reduction in EED protein level at 1 uM incubated for 48 hrs by Western blot analysis; type: cell-based; in short: as §2
[4] = molecular target: T1, Protein cereblon/Histone-lysine N-methyltransferase EZH2 (Homo sapiens); experiment: PROTAC activity at CRBN E3 ligase/EZH2 in PRC2 complex in human WSUDLCL2 cells assessed as reduction in H3K27me3 level at 10 uM incubated for 48 hrs by Western blot analysis; type: cell-based
MDA-MB-468 [5] = experiment: Downregulation of CHEK1 mRNA expression in human MDA-MB-468 cells at 10 uM incubated for 48 hrs by qRT-PCR analysis; type: functional, cell-based; in short: as §1
A549 [6] = experiment: Downregulation of […] mRNA expression in human A549 cells at 10 uM incubated for 48 hrs by qRT-PCR analysis; type: functional, cell-based; in short: as §1
A549 [7] = experiment: Antiproliferative activity against human A549 cells harboring SWI/SNF mutant assessed as inhibition of cell growth at 10 uM treated for 9 days by optical microscopic analysis; type: functional, cell-based; conditions: time 9.0 day
In short: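 Cells seeded at 5 × 10³ per well, grown 24 h, then exposed to compound at 10 μM for 9 days with medium refreshed. Cells were photographed and counted on days 1, 3, 5, 7 and 9. For lines 1-2, EZH2-targeting or control shRNA was induced in the cells. Mean SD of three independent experiments; t-test against control.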

[8] = molecular target: T1, Protein cereblon/Histone-lysine N-methyltransferase EZH2 (Homo sapiens); experiment: PROTAC activity at CRBN E3 ligase/EZH2 in PRC2 complex in human SU-DHL-6 cells assessed as induction of EZH2 degradation by measuring reduction in EZH2 protein level at 1 uM incubated for 48 hrs by Western blot analysis; type: cell-based; in short: as §2
[9] = molecular target: T1, Protein cereblon/Histone-lysine N-methyltransferase EZH2 (Homo sapiens); experiment: PROTAC activity at CRBN E3 ligase/EZH2 in PRC2 complex in human WSUDLCL2 cells assessed as downregulation of SUZ12 expression at 1 uM pretreated with EED226 for 4 hrs followed by compound addition and measured after 48 hrs by Western blot analysis; type: cell-based
In short: (§3)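 WSU-DLCL-2 cells pretreated 4 h with the named inhibitor, then compound added and incubated a further 48 h. EZH2, SUZ12, EED and RbAp48 measured by western blot (nitrocellulose transfer, skim-milk block, primary antibody overnight at 4 °C, chemiluminescent detection).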

[10] = molecular target: T1, Protein cereblon/Histone-lysine N-methyltransferase EZH2 (Homo sapiens); experiment: PROTAC activity at CRBN E3 ligase/EZH2 in PRC2 complex in human WSUDLCL2 cells assessed as induction of EED degradation by measuring reduction in EED protein level at 1 uM measured after 48 to 72 hrs by Western blot analysis; type: cell-based; conditions: time 48-72 hrs
[11] = molecular target: T1, Protein cereblon/Histone-lysine N-methyltransferase EZH2 (Homo sapiens); experiment: PROTAC activity at CRBN E3 ligase/EZH2 in PRC2 complex in human WSUDLCL2 cells assessed as induction of SUZ12 degradation incubated for 48 hrs by Western blot analysis; type: cell-based; conditions: dose 1-10 µM
In short: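 WSU-DLCL-2 cells treated 48 h (1 μM for the single-concentration screen), lysed; SDS-PAGE, nitrocellulose transfer, 5% milk block, primary antibody 4 °C overnight, chemiluminescence. Bands quantified by densitometry, normalized to GAPDH, expressed relative to DMSO-treated cells; mean ± SD of three independent experiments, t-test.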

[12] = molecular target: T1, Protein cereblon/Histone-lysine N-methyltransferase EZH2 (Homo sapiens); experiment: PROTAC activity at CRBN E3 ligase/EZH2 in PRC2 complex in human WSUDLCL2 cells assessed as induction of RbAp48 degradation incubated for 48 hrs by Western blot analysis; type: cell-based; conditions: dose 1-10 µM
Pfeiffer [13] = experiment: Upregulation of TNFRSF21 mRNA expression in human Pfeiffer cells at 1 uM incubated for 48 hrs by qRT-PCR analysis; type: functional, cell-based
In short: (§4)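 WSU-DLCL-2 or Pfeiffer cells treated 48 h. Trizol RNA extraction, reverse transcription, SYBR qPCR (95 °C 30 s; 40 cycles of 95 °C 6 s, 60 °C 20 s). mRNA normalized to DMSO-treated cells; mean ± SD of three independent experiments, t-test.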

MDA-MB-468 [14] = experiment: Downregulation of […] mRNA expression in human MDA-MB-468 cells at 10 uM incubated for 48 hrs by qRT-PCR analysis; type: functional, cell-based; in short: as §1
[15] = molecular target: T1, Protein cereblon/Histone-lysine N-methyltransferase EZH2 (Homo sapiens); experiment: PROTAC activity at CRBN E3 ligase/EZH2 in PRC2 complex in human WSUDLCL2 cells assessed as downregulation of RbAp48 expression at 1 uM pretreated with lenalidomide for 4 hrs followed by compound addition and measured after 48 hrs by Western blot analysis; type: cell-based; in short: as §3
[16] = molecular target: T1, Protein cereblon/Histone-lysine N-methyltransferase EZH2 (Homo sapiens); experiment: PROTAC activity at CRBN E3 ligase/EZH2 in PRC2 complex in human WSUDLCL2 cells assessed as effect on RbAp48 mRNA expression at 1 uM incubated for 48 hrs by RT-qPCR analysis; type: cell-based
In short: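 WSU-DLCL-2 cells treated 48 h with 1 μM compound. Total RNA extracted with Trizol and reverse-transcribed. SYBR qPCR run as 95 °C 30 s, then 40 cycles of 95 °C 6 s and 60 °C 20 s. PRC2 subunit mRNA normalized to the DMSO-treated group; mean SD, t-test.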

[17] = molecular target: T1, Protein cereblon/Histone-lysine N-methyltransferase EZH2 (Homo sapiens); experiment: PROTAC activity at CRBN E3 ligase/EZH2 in PRC2 complex in human SU-DHL-6 cells assessed as induction of SUZ12 degradation by measuring reduction in SUZ12 protein level at 1 uM incubated for 48 hrs by Western blot analysis; type: cell-based; in short: as §2
[18] = molecular target: T1, Protein cereblon/Histone-lysine N-methyltransferase EZH2 (Homo sapiens); experiment: PROTAC activity at CRBN E3 ligase/EZH2 in PRC2 complex in human SK-OV-3 cells assessed as induction of RpAb48 degradation by measuring reduction in RpAb48 protein level at 1 uM incubated for 48 hrs by Western blot analysis; type: cell-based; in short: as §2
NCI-H1299 = experiment: Downregulation of […] mRNA expression in human NCI-H1299 cells at 10 uM incubated for 48 hrs by qRT-PCR analysis; type: functional, cell-based; in short: as §1
Pfeiffer [19] = experiment: Upregulation of CDKN2A mRNA expression in human Pfeiffer cells at 1 uM incubated for 48 hrs by qRT-PCR analysis; type: functional, cell-based; in short: as §4

T1 sequence (Q15910 whole entry, looked up): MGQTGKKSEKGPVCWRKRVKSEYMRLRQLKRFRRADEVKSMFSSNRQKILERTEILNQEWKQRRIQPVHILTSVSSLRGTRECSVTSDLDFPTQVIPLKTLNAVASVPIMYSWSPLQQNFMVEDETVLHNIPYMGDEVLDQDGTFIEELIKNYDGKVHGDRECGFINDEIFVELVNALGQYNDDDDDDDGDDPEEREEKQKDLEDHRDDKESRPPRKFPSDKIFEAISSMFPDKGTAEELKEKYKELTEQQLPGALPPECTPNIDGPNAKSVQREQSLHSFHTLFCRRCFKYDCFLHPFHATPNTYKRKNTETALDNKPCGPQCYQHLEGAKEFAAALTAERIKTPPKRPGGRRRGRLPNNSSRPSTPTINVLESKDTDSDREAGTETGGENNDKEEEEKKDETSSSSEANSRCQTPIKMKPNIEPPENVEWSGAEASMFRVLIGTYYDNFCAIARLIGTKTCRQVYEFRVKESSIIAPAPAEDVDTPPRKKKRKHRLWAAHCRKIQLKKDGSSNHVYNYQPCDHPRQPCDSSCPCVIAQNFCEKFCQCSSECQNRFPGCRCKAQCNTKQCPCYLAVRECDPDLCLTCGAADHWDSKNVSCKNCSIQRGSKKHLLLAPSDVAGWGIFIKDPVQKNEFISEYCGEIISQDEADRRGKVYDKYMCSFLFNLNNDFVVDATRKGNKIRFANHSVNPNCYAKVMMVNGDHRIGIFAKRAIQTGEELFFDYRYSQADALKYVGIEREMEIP
T1 sequence (Q96SW2 whole entry, looked up): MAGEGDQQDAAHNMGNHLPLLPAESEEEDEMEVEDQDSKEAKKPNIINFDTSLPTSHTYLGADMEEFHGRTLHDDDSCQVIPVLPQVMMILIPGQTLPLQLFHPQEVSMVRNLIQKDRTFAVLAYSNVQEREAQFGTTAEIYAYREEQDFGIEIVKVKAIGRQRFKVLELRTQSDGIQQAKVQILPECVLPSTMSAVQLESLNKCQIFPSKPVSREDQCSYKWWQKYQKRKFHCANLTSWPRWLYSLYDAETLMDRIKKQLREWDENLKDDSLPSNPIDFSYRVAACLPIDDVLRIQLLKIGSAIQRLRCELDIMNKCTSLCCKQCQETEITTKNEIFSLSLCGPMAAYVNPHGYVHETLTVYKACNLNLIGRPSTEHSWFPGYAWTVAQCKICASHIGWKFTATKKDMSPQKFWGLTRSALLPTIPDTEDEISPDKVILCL

- Activity [2]: Active
- Activity [3]: Active
- Activity [4]: inactive
- Activity [8]: Active
- Activity [9]: Active
- Activity [10]: Active
- Activity [11]: Dose-Dependent Effect
- Activity [12]: Dose-Dependent Effect
- Activity [15]: inactive
- Activity [16]: inactive
- Activity [17]: Active
- Activity [18]: Active
SMILES: CCN(c1cc(-c2ccc(CN3CCN(CCCCCCCOc4cccc5c4C(=O)N(C4CCC(=O)NC4=O)C5=O)CC3)cc2)cc(C(=O)NCc2c(C)cc(C)[nH]c2=O)c1C)C1CCOCC1 (stereo not given)
- Activity (A549 [1]): Active
- Activity (MDA-MB-468 [5]): Active
- Activity (A549 [6]): Active
- Activity (A549 [7]): Active
- Activity (Pfeiffer [13]): Active
- Activity (MDA-MB-468 [14]): Active
- Activity (NCI-H1299): Active
- Activity (Pfeiffer [19]): inactive

From ChEMBL document CHEMBL5038571, “Design and Synthesis of EZH2-Based PROTACs to Degrade the PRC2 Complex for Targeting the Noncatalytic Activity of EZH2” (J Med Chem, 2021)
